Converted amounts (≈) assume the structure as drawn.
Legend:
Format in all cases: functional
Staphylococcus aureus [1] = test: Antibacterial activity against erythromycin-susceptible Staphylococcus aureus ATCC 25923 by broth microdilution method
Outline: (§1)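 MICs were determined in vitro by broth microdilution following the NCCL-recommended method. Azithromycin and clarithromycin were run alongside as reference antibiotics on the same strain panel.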

Escherichia coli = test: Antibacterial activity against penicillin-susceptible Escherichia coli ATCC 25922 by broth microdilution method; outline: as §1
Streptococcus pyogenes [2] = test: Antibacterial activity against erythromycin-susceptible Streptococcus pyogenes clinical isolate by broth microdilution method; outline: as §1
Pseudomonas aeruginosa = test: Antibacterial activity against penicillin-susceptible Pseudomonas aeruginosa ATCC 27853 by broth microdilution method; outline: as §1
Bacillus subtilis = test: Antibacterial activity against erythromycin/penicillin-susceptible Bacillus subtilis ATCC 9372 by broth microdilution method; outline: as §1
[3] = system: Staphylococcus epidermidis; test: Antibacterial activity against penicillin-resistant Staphylococcus epidermidis clinical isolate by broth microdilution method
Outline: (§2)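 Broth microdilution per NCCL recommendation, read as minimal inhibitory concentration, run alongside azithromycin and clarithromycin references. Strains: S. pneumoniae B1 (erythromycin-resistant, ermB), A22072 (erythromycin-resistant, mefA), AB11 (erythromycin-resistant, erm and mef); S. aureus ATCC29213 ([…]); S. epidermidis clinical isolate (penicillin-resistant, not characterized).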

Staphylococcus aureus [4] = test: Antibacterial activity against […] Staphylococcus aureus ATCC 29213 by broth microdilution method; outline: as §2
Streptococcus pneumoniae [5] = test: Antibacterial activity against erythromycin-resistant Streptococcus pneumoniae B1 expressing ermB gene by broth microdilution method; outline: as §2
Streptococcus pneumoniae [6] = test: Antibacterial activity against erythromycin-resistant Streptococcus pneumoniae A22072 expressing mefA gene by broth microdilution method; outline: as §2
Streptococcus pneumoniae [7] = test: Antibacterial activity against erythromycin-resistant Streptococcus pneumoniae AB11 expressing ermB/mefA genes by broth microdilution method; outline: as §2
Streptococcus pyogenes [8] = test: Antibacterial activity against erythromycin-resistant Streptococcus pyogenes R1 clinical isolate by broth microdilution method

SMILES | MIC (Staphylococcus aureus [1]) [mg/L] | MIC (Escherichia coli) [mg/L] | MIC (Streptococcus pyogenes [2]) [mg/L] | MIC (Pseudomonas aeruginosa) [mg/L] | MIC (Bacillus subtilis) [mg/L] | MIC [3] [mg/L] | MIC (Staphylococcus aureus [4]) [mg/L] | MIC (Streptococcus pneumoniae [5]) [mg/L] | MIC (Streptococcus pneumoniae [6]) [mg/L] | MIC (Streptococcus pneumoniae [7]) [mg/L] | MIC (Streptococcus pyogenes [8]) [mg/L]
CC[C@H]1OC(=O)[C@H](C)[C@@H](OC(=O)Nc2cccc(C)c2)[C@H](C)[C@@H](O[C@@H]2O[C@H](C)C[C@H](N(C)C)[C@H]2O)[C@](C)(O)C[C@@H](C)CN(C)[C@H](C)[C@@H](OC(=O)NCc2ccc(OC)cc2)[C@]1(C)O | 16 (≈ 18 µM) | 128 (≈ 144 µM) | 1 (≈ 1.13 µM) | 128 (≈ 144 µM) | 16 (≈ 18 µM) | 32 (≈ 36.1 µM) | 128 (≈ 144 µM) | 128 (≈ 144 µM) | 8 (≈ 9.02 µM) | 16 (≈ 18 µM) | 128 (≈ 144 µM)
CC[C@H]1OC(=O)[C@H](C)[C@@H](O)[C@H](C)[C@@H](O[C@@H]2O[C@H](C)C[C@H](N(C)C)[C@H]2OC(=O)Nc2cccc(C)c2)[C@](C)(O)C[C@@H](C)CN(C)[C@H](C)[C@H]2OC(=O)O[C@@]21C | 32 (≈ 42.7 µM) | 64 (≈ 85.3 µM) | 1 (≈ 1.33 µM) | 128 (≈ 171 µM) | 32 (≈ 42.7 µM) | 32 (≈ 42.7 µM) | 128 (≈ 171 µM) | 128 (≈ 171 µM) | 128 (≈ 171 µM) | 64 (≈ 85.3 µM) | 64 (≈ 85.3 µM)
CC[C@H]1OC(=O)[C@H](C)[C@@H](OC(=O)Nc2ccccc2)[C@H](C)[C@@H](O[C@@H]2O[C@H](C)C[C@H](N(C)C)[C@H]2O)[C@](C)(O)C[C@@H](C)CN(C)[C@H](C)[C@@H](OC(=O)NCc2ccc(C)cc2)[C@]1(C)O | 32 (≈ 37.3 µM) | 128 (≈ 149 µM) | 4 (≈ 4.67 µM) | 128 (≈ 149 µM) | 32 (≈ 37.3 µM) | 16 (≈ 18.7 µM) | 128 (≈ 149 µM) | 64 (≈ 74.7 µM) | 16 (≈ 18.7 µM) | 64 (≈ 74.7 µM) | 64 (≈ 74.7 µM)
CC[C@H]1OC(=O)[C@H](C)[C@@H](O)[C@H](C)[C@@H](O[C@@H]2O[C@H](C)C[C@H](N(C)C)[C@H]2OC(=O)Nc2cccc(Cl)c2)[C@](C)(O)C[C@@H](C)CN(C)[C@H](C)[C@H]2OC(=O)O[C@@]21C | 16 (≈ 20.8 µM) | 32 (≈ 41.5 µM) | 1 (≈ 1.3 µM) | 64 (≈ 83.1 µM) | 8 (≈ 10.4 µM) | 32 (≈ 41.5 µM) | 128 (≈ 166 µM) | 64 (≈ 83.1 µM) | 8 (≈ 10.4 µM) | 32 (≈ 41.5 µM) | 64 (≈ 83.1 µM)
CC[C@H]1OC(=O)[C@H](C)[C@@H](OC(=O)Nc2cccc(Cl)c2)[C@H](C)[C@@H](O[C@@H]2O[C@H](C)C[C@H](N(C)C)[C@H]2O)[C@](C)(O)C[C@@H](C)CN(C)[C@H](C)[C@H]2OC(=O)O[C@@]21C | 8 (≈ 10.4 µM) | 128 (≈ 166 µM) | 0.25 (≈ 0.325 µM) | 128 (≈ 166 µM) | 16 (≈ 20.8 µM) | 0.5 (≈ 0.649 µM) | 64 (≈ 83.1 µM) | 32 (≈ 41.5 µM) | 1 (≈ 1.3 µM) | 4 (≈ 5.19 µM) | 32 (≈ 41.5 µM)
CCCCCNC(=O)O[C@H]1[C@H](C)[C@@H](O[C@@H]2O[C@H](C)C[C@H](N(C)C)[C@H]2OC(C)=O)[C@](C)(O)C[C@@H](C)CN(C)[C@H](C)[C@H]2OC(=O)O[C@]2(C)[C@@H](CC)OC(=O)[C@@H]1C | 32 (≈ 41.5 µM) | 128 (≈ 166 µM) | 4 (≈ 5.18 µM) | 128 (≈ 166 µM) | 32 (≈ 41.5 µM) | 32 (≈ 41.5 µM) | 64 (≈ 82.9 µM) | 64 (≈ 82.9 µM) | 32 (≈ 41.5 µM) | 128 (≈ 166 µM) | 128 (≈ 166 µM)
CC[C@H]1OC(=O)[C@H](C)[C@@H](OC(=O)Nc2ccccc2)[C@H](C)[C@@H](O[C@@H]2O[C@H](C)C[C@H](N(C)C)[C@H]2O)[C@](C)(O)C[C@@H](C)CN(C)[C@H](C)[C@@H](OC(=O)NCc2ccccc2)[C@]1(C)O | 32 (≈ 38 µM) | 64 (≈ 75.9 µM) | 2 (≈ 2.37 µM) | 64 (≈ 75.9 µM) | 8 (≈ 9.49 µM) | 32 (≈ 38 µM) | 128 (≈ 152 µM) | 128 (≈ 152 µM) | 16 (≈ 19 µM) | 2 (≈ 2.37 µM) | 64 (≈ 75.9 µM)
CC[C@H]1OC(=O)[C@H](C)[C@@H](OC(=O)Nc2cccc(C)c2)[C@H](C)[C@@H](O[C@@H]2O[C@H](C)C[C@H](N(C)C)[C@H]2O)[C@](C)(O)C[C@@H](C)CN(C)[C@H](C)[C@@H](OC(=O)NCc2ccc(C)cc2)[C@]1(C)O | 8 (≈ 9.18 µM) | 64 (≈ 73.5 µM) | 4 (≈ 4.59 µM) | 64 (≈ 73.5 µM) | 8 (≈ 9.18 µM) | 4 (≈ 4.59 µM) | 128 (≈ 147 µM) | 64 (≈ 73.5 µM) | 32 (≈ 36.7 µM) | 16 (≈ 18.4 µM) | 32 (≈ 36.7 µM)
CC[C@H]1OC(=O)[C@H](C)[C@@H](OC(=O)Nc2ccccc2F)[C@H](C)[C@@H](O[C@@H]2O[C@H](C)C[C@H](N(C)C)[C@H]2OC(C)=O)[C@](C)(O)C[C@@H](C)CN(C)[C@H](C)[C@H]2OC(=O)O[C@@]21C | 32 (≈ 40.2 µM) | 64 (≈ 80.4 µM) | 4 (≈ 5.03 µM) | 128 (≈ 161 µM) | 32 (≈ 40.2 µM) | 64 (≈ 80.4 µM) | 64 (≈ 80.4 µM) | 128 (≈ 161 µM) | 8 (≈ 10.1 µM) | 32 (≈ 40.2 µM) | 128 (≈ 161 µM)
CC[C@H]1OC(=O)[C@H](C)[C@@H](OC(=O)Nc2cccc(F)c2)[C@H](C)[C@@H](O[C@@H]2O[C@H](C)C[C@H](N(C)C)[C@H]2O)[C@](C)(O)C[C@@H](C)CN(C)[C@H](C)[C@H]2OC(=O)O[C@@]21C | 32 (≈ 42.4 µM) | 128 (≈ 170 µM) | 2 (≈ 2.65 µM) | 128 (≈ 170 µM) | 128 (≈ 170 µM) | 64 (≈ 84.9 µM) | 128 (≈ 170 µM) | 64 (≈ 84.9 µM) | 16 (≈ 21.2 µM) | 32 (≈ 42.4 µM) | 128 (≈ 170 µM)
CC[C@H]1OC(=O)[C@H](C)[C@@H](O)[C@H](C)[C@@H](O[C@@H]2O[C@H](C)C[C@H](N(C)C)[C@H]2OC(=O)Nc2cccc(OC)c2)[C@](C)(O)C[C@@H](C)CN(C)[C@H](C)[C@H]2OC(=O)O[C@@]21C | 32 (≈ 41.8 µM) | 64 (≈ 83.6 µM) | 2 (≈ 2.61 µM) | 64 (≈ 83.6 µM) | 128 (≈ 167 µM) | 64 (≈ 83.6 µM) | 128 (≈ 167 µM) | 128 (≈ 167 µM) | 16 (≈ 20.9 µM) | 32 (≈ 41.8 µM) | 128 (≈ 167 µM)
CC[C@H]1OC(=O)[C@H](C)[C@@H](O)[C@H](C)[C@@H](O[C@@H]2O[C@H](C)C[C@H](N(C)C)[C@H]2OC(=O)Nc2ccccc2C)[C@](C)(O)C[C@@H](C)CN(C)[C@H](C)[C@H]2OC(=O)O[C@@]21C | 4 (≈ 5.33 µM) | 64 (≈ 85.3 µM) | 0.5 (≈ 0.667 µM) | 64 (≈ 85.3 µM) | 4 (≈ 5.33 µM) | 16 (≈ 21.3 µM) | 32 (≈ 42.7 µM) | 64 (≈ 85.3 µM) | 2 (≈ 2.67 µM) | 4 (≈ 5.33 µM) | 64 (≈ 85.3 µM)
CC[C@H]1OC(=O)[C@H](C)[C@@H](OC(=O)Nc2ccccc2F)[C@H](C)[C@@H](O[C@@H]2O[C@H](C)C[C@H](N(C)C)[C@H]2O)[C@](C)(O)C[C@@H](C)CN(C)[C@H](C)[C@H]2OC(=O)O[C@@]21C | 8 (≈ 10.6 µM) | 64 (≈ 84.9 µM) | 0.5 (≈ 0.663 µM) | 64 (≈ 84.9 µM) | 32 (≈ 42.4 µM) | 4 (≈ 5.31 µM) | 64 (≈ 84.9 µM) | 64 (≈ 84.9 µM) | 16 (≈ 21.2 µM) | 16 (≈ 21.2 µM) | 64 (≈ 84.9 µM)
CC[C@H]1OC(=O)[C@H](C)[C@@H](OC(=O)Nc2cccc(C(F)(F)F)c2)[C@H](C)[C@@H](O[C@@H]2O[C@H](C)C[C@H](N(C)C)[C@H]2O)[C@](C)(O)C[C@@H](C)CN(C)[C@H](C)[C@H]2OC(=O)O[C@@]21C | 16 (≈ 19.9 µM) | 128 (≈ 159 µM) | 1 (≈ 1.24 µM) | 128 (≈ 159 µM) | 64 (≈ 79.6 µM) | 0.5 (≈ 0.622 µM) | 128 (≈ 159 µM) | 32 (≈ 39.8 µM) | 8 (≈ 9.95 µM) | 8 (≈ 9.95 µM) | 64 (≈ 79.6 µM)
CC[C@H]1OC(=O)[C@H](C)[C@@H](OC(=O)Nc2ccccc2Cl)[C@H](C)[C@@H](O[C@@H]2O[C@H](C)C[C@H](N(C)C)[C@H]2O)[C@](C)(O)C[C@@H](C)CN(C)[C@H](C)[C@H]2OC(=O)O[C@@]21C | 8 (≈ 10.4 µM) | 128 (≈ 166 µM) | 0.125 (≈ 0.162 µM) | 128 (≈ 166 µM) | 8 (≈ 10.4 µM) | 64 (≈ 83.1 µM) | 64 (≈ 83.1 µM) | 64 (≈ 83.1 µM) | 1 (≈ 1.3 µM) | 4 (≈ 5.19 µM) | 128 (≈ 166 µM)
CC[C@H]1OC(=O)[C@H](C)[C@@H](OC(=O)Nc2ccc(F)cc2)[C@H](C)[C@@H](O[C@@H]2O[C@H](C)C[C@H](N(C)C)[C@H]2O)[C@](C)(O)C[C@@H](C)CN(C)[C@H](C)[C@H]2OC(=O)O[C@@]21C | 32 (≈ 42.4 µM) | 128 (≈ 170 µM) | 0.25 (≈ 0.332 µM) | 128 (≈ 170 µM) | 16 (≈ 21.2 µM) | 64 (≈ 84.9 µM) | 64 (≈ 84.9 µM) | 32 (≈ 42.4 µM) | 2 (≈ 2.65 µM) | 8 (≈ 10.6 µM) | 64 (≈ 84.9 µM)
CC[C@H]1OC(=O)[C@H](C)[C@@H](O)[C@H](C)[C@@H](O[C@@H]2O[C@H](C)C[C@H](N(C)C)[C@H]2OC(=O)Nc2cccc(F)c2)[C@](C)(O)C[C@@H](C)CN(C)[C@H](C)[C@H]2OC(=O)O[C@@]21C | 32 (≈ 42.4 µM) | 128 (≈ 170 µM) | 1 (≈ 1.33 µM) | 128 (≈ 170 µM) | 128 (≈ 170 µM) | 64 (≈ 84.9 µM) | 128 (≈ 170 µM) | 256 (≈ 340 µM) | 8 (≈ 10.6 µM) | 16 (≈ 21.2 µM) | 128 (≈ 170 µM)
